Non-standard residues stand in square brackets, D forms with d. Residues, ends and D or L forms follow the SMILES beside them. Tpi = O=C(O)[C@@H]1Cc2c([nH]c3ccccc23)CN1
Tested on: Mus musculus
Assay: Analgesic activity in ICR mouse assessed as increase in pain threshold at 0.15 mmol/kg, po after 120 mins by tail flick method (reference value: 8.09 +/- 13.28 %)
Assay type: functional

SMILES | Activity [%]
O=C(O)[C@H](Cc1c[nH]c2ccccc12)NC(=O)[C@H](Cc1ccccc1)NC(=O)[C@H](Cc1cnc[nH]1)NC(=O)[C@@H]1Cc2c([nH]c3ccccc23)CN1 (H-[Tpi]HFW-OH) | 39.38
CC[C@H](C)[C@H](NC(=O)[C@@H]1Cc2c([nH]c3ccccc23)CN1)C(=O)N[C@@H](Cc1ccccc1)C(=O)N[C@@H](Cc1c[nH]c2ccccc12)C(=O)O (H-[Tpi]IFW-OH) | 27.32
NC(=O)C[C@H](NC(=O)[C@@H]1Cc2c([nH]c3ccccc23)CN1)C(=O)N[C@@H](Cc1ccccc1)C(=O)N[C@@H](Cc1c[nH]c2ccccc12)C(=O)O (H-[Tpi]NFW-OH) | 39.25
O=C(O)[C@H](Cc1c[nH]c2ccccc12)NC(=O)[C@H](Cc1ccccc1)NC(=O)[C@@H]1CCCN1C(=O)[C@@H]1Cc2c([nH]c3ccccc23)CN1 (H-[Tpi]PFW-OH) | 18.79
NC(=O)CC[C@H](NC(=O)[C@@H]1Cc2c([nH]c3ccccc23)CN1)C(=O)N[C@@H](Cc1ccccc1)C(=O)N[C@@H](Cc1c[nH]c2ccccc12)C(=O)O (H-[Tpi]QFW-OH) | 32.33

Tested on: Mus musculus
Assay: Analgesic activity in ICR mouse assessed as increase in pain threshold at 0.15 mmol/kg, po after 30 mins by tail flick method (reference value: 5.03 +/- 10.26 %)
Assay type: functional

SMILES | Activity [%]
O=C(O)[C@H](Cc1c[nH]c2ccccc12)NC(=O)[C@H](Cc1ccccc1)NC(=O)[C@H](Cc1cnc[nH]1)NC(=O)[C@@H]1Cc2c([nH]c3ccccc23)CN1 (H-[Tpi]HFW-OH) | 37.25
CC[C@H](C)[C@H](NC(=O)[C@@H]1Cc2c([nH]c3ccccc23)CN1)C(=O)N[C@@H](Cc1ccccc1)C(=O)N[C@@H](Cc1c[nH]c2ccccc12)C(=O)O (H-[Tpi]IFW-OH) | 33.01
NC(=O)C[C@H](NC(=O)[C@@H]1Cc2c([nH]c3ccccc23)CN1)C(=O)N[C@@H](Cc1ccccc1)C(=O)N[C@@H](Cc1c[nH]c2ccccc12)C(=O)O (H-[Tpi]NFW-OH) | 21.24
O=C(O)[C@H](Cc1c[nH]c2ccccc12)NC(=O)[C@H](Cc1ccccc1)NC(=O)[C@@H]1CCCN1C(=O)[C@@H]1Cc2c([nH]c3ccccc23)CN1 (H-[Tpi]PFW-OH) | 23.17
NC(=O)CC[C@H](NC(=O)[C@@H]1Cc2c([nH]c3ccccc23)CN1)C(=O)N[C@@H](Cc1ccccc1)C(=O)N[C@@H](Cc1c[nH]c2ccccc12)C(=O)O (H-[Tpi]QFW-OH) | 41.83

Tested on: Mus musculus
Assay: Analgesic activity in ICR mouse assessed as increase in pain threshold at 0.15 mmol/kg, po after 150 mins by tail flick method (reference value: 9.02 +/- 12.19 %)
Assay type: functional

SMILES | Activity [%]
O=C(O)[C@H](Cc1c[nH]c2ccccc12)NC(=O)[C@H](Cc1ccccc1)NC(=O)[C@H](Cc1cnc[nH]1)NC(=O)[C@@H]1Cc2c([nH]c3ccccc23)CN1 (H-[Tpi]HFW-OH) | 24.33
CC[C@H](C)[C@H](NC(=O)[C@@H]1Cc2c([nH]c3ccccc23)CN1)C(=O)N[C@@H](Cc1ccccc1)C(=O)N[C@@H](Cc1c[nH]c2ccccc12)C(=O)O (H-[Tpi]IFW-OH) | 15.25
NC(=O)C[C@H](NC(=O)[C@@H]1Cc2c([nH]c3ccccc23)CN1)C(=O)N[C@@H](Cc1ccccc1)C(=O)N[C@@H](Cc1c[nH]c2ccccc12)C(=O)O (H-[Tpi]NFW-OH) | 22.12
O=C(O)[C@H](Cc1c[nH]c2ccccc12)NC(=O)[C@H](Cc1ccccc1)NC(=O)[C@@H]1CCCN1C(=O)[C@@H]1Cc2c([nH]c3ccccc23)CN1 (H-[Tpi]PFW-OH) | 25.05
NC(=O)CC[C@H](NC(=O)[C@@H]1Cc2c([nH]c3ccccc23)CN1)C(=O)N[C@@H](Cc1ccccc1)C(=O)N[C@@H](Cc1c[nH]c2ccccc12)C(=O)O (H-[Tpi]QFW-OH) | 18.32

Tested on: Mus musculus
Assay: Analgesic activity in ICR mouse assessed as increase in pain threshold at 0.15 mmol/kg, po after 180 mins by tail flick method (reference value: 8.75 +/- 9.73 %)
Assay type: functional

SMILES | Activity [%]
O=C(O)[C@H](Cc1c[nH]c2ccccc12)NC(=O)[C@H](Cc1ccccc1)NC(=O)[C@H](Cc1cnc[nH]1)NC(=O)[C@@H]1Cc2c([nH]c3ccccc23)CN1 (H-[Tpi]HFW-OH) | 13.29
CC[C@H](C)[C@H](NC(=O)[C@@H]1Cc2c([nH]c3ccccc23)CN1)C(=O)N[C@@H](Cc1ccccc1)C(=O)N[C@@H](Cc1c[nH]c2ccccc12)C(=O)O (H-[Tpi]IFW-OH) | 16.13
NC(=O)C[C@H](NC(=O)[C@@H]1Cc2c([nH]c3ccccc23)CN1)C(=O)N[C@@H](Cc1ccccc1)C(=O)N[C@@H](Cc1c[nH]c2ccccc12)C(=O)O (H-[Tpi]NFW-OH) | 19.45
O=C(O)[C@H](Cc1c[nH]c2ccccc12)NC(=O)[C@H](Cc1ccccc1)NC(=O)[C@@H]1CCCN1C(=O)[C@@H]1Cc2c([nH]c3ccccc23)CN1 (H-[Tpi]PFW-OH) | 15.68
NC(=O)CC[C@H](NC(=O)[C@@H]1Cc2c([nH]c3ccccc23)CN1)C(=O)N[C@@H](Cc1ccccc1)C(=O)N[C@@H](Cc1c[nH]c2ccccc12)C(=O)O (H-[Tpi]QFW-OH) | 22.45

Tested on: Mus musculus
Assay: Analgesic activity in ICR mouse assessed as increase in pain threshold at 0.15 mmol/kg, po after 60 mins by tail flick method (reference value: 7.45 +/- 8.03 %)
Assay type: functional

SMILES | Activity [%]
O=C(O)[C@H](Cc1c[nH]c2ccccc12)NC(=O)[C@H](Cc1ccccc1)NC(=O)[C@H](Cc1cnc[nH]1)NC(=O)[C@@H]1Cc2c([nH]c3ccccc23)CN1 (H-[Tpi]HFW-OH) | 32.19
CC[C@H](C)[C@H](NC(=O)[C@@H]1Cc2c([nH]c3ccccc23)CN1)C(=O)N[C@@H](Cc1ccccc1)C(=O)N[C@@H](Cc1c[nH]c2ccccc12)C(=O)O (H-[Tpi]IFW-OH) | 38.01
NC(=O)C[C@H](NC(=O)[C@@H]1Cc2c([nH]c3ccccc23)CN1)C(=O)N[C@@H](Cc1ccccc1)C(=O)N[C@@H](Cc1c[nH]c2ccccc12)C(=O)O (H-[Tpi]NFW-OH) | 45.23
O=C(O)[C@H](Cc1c[nH]c2ccccc12)NC(=O)[C@H](Cc1ccccc1)NC(=O)[C@@H]1CCCN1C(=O)[C@@H]1Cc2c([nH]c3ccccc23)CN1 (H-[Tpi]PFW-OH) | 49.74
NC(=O)CC[C@H](NC(=O)[C@@H]1Cc2c([nH]c3ccccc23)CN1)C(=O)N[C@@H](Cc1ccccc1)C(=O)N[C@@H](Cc1c[nH]c2ccccc12)C(=O)O (H-[Tpi]QFW-OH) | 47.33

Tested on: Mus musculus
Assay: Analgesic activity in ICR mouse assessed as increase in pain threshold at 0.15 mmol/kg, po after 90 mins by tail flick method (reference value: 7.53 +/- 11.54 %)
Assay type: functional

SMILES | Activity [%]
O=C(O)[C@H](Cc1c[nH]c2ccccc12)NC(=O)[C@H](Cc1ccccc1)NC(=O)[C@H](Cc1cnc[nH]1)NC(=O)[C@@H]1Cc2c([nH]c3ccccc23)CN1 (H-[Tpi]HFW-OH) | 22.23
CC[C@H](C)[C@H](NC(=O)[C@@H]1Cc2c([nH]c3ccccc23)CN1)C(=O)N[C@@H](Cc1ccccc1)C(=O)N[C@@H](Cc1c[nH]c2ccccc12)C(=O)O (H-[Tpi]IFW-OH) | 41.23
NC(=O)C[C@H](NC(=O)[C@@H]1Cc2c([nH]c3ccccc23)CN1)C(=O)N[C@@H](Cc1ccccc1)C(=O)N[C@@H](Cc1c[nH]c2ccccc12)C(=O)O (H-[Tpi]NFW-OH) | 34.56
O=C(O)[C@H](Cc1c[nH]c2ccccc12)NC(=O)[C@H](Cc1ccccc1)NC(=O)[C@@H]1CCCN1C(=O)[C@@H]1Cc2c([nH]c3ccccc23)CN1 (H-[Tpi]PFW-OH) | 21.35
NC(=O)CC[C@H](NC(=O)[C@@H]1Cc2c([nH]c3ccccc23)CN1)C(=O)N[C@@H](Cc1ccccc1)C(=O)N[C@@H](Cc1c[nH]c2ccccc12)C(=O)O (H-[Tpi]QFW-OH) | 51.25

Tested on: Mus musculus
Assay: Antiinflammatory activity in ICR mouse assessed as inhibition of xylene-induced ear edema at 0.15 mmol/kg, po administered 30 mins before xylene challenge measured after 2 hrs relative to control
Assay type: functional
How it was run: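 Male ICR mice (20 ± 2 g), randomised to test, vehicle (CMC) and aspirin (10 mg/kg oral) groups. Test agents given orally as CMC suspension. After 30 min, 0.03 mL xylene applied to both faces of the right ear, left ear as control. At 2 h mice were killed and 7 mm ear punches weighed. Edema is the right-minus-left weight, and inhibition is taken against vehicle.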

SMILES | inhibition in vivo at 150 µmol/kg [%]
O=C(O)[C@H](Cc1c[nH]c2ccccc12)NC(=O)[C@H](Cc1ccccc1)NC(=O)[C@H](Cc1cnc[nH]1)NC(=O)[C@@H]1Cc2c([nH]c3ccccc23)CN1 (H-[Tpi]HFW-OH) | 57.6
CC[C@H](C)[C@H](NC(=O)[C@@H]1Cc2c([nH]c3ccccc23)CN1)C(=O)N[C@@H](Cc1ccccc1)C(=O)N[C@@H](Cc1c[nH]c2ccccc12)C(=O)O (H-[Tpi]IFW-OH) | 56.4
NC(=O)C[C@H](NC(=O)[C@@H]1Cc2c([nH]c3ccccc23)CN1)C(=O)N[C@@H](Cc1ccccc1)C(=O)N[C@@H](Cc1c[nH]c2ccccc12)C(=O)O (H-[Tpi]NFW-OH) | 55.8
O=C(O)[C@H](Cc1c[nH]c2ccccc12)NC(=O)[C@H](Cc1ccccc1)NC(=O)[C@@H]1CCCN1C(=O)[C@@H]1Cc2c([nH]c3ccccc23)CN1 (H-[Tpi]PFW-OH) | 47.3
NC(=O)CC[C@H](NC(=O)[C@@H]1Cc2c([nH]c3ccccc23)CN1)C(=O)N[C@@H](Cc1ccccc1)C(=O)N[C@@H](Cc1c[nH]c2ccccc12)C(=O)O (H-[Tpi]QFW-OH) | 42.4

Reference: ChEMBL document CHEMBL1781989, “Novel β-carboline-tripeptide conjugates attenuate mesenteric ischemia/reperfusion injury in the rat” (2011)
